Series [1] concerns HMVEC. Nature of the series: Antiangiogenic activity in VEGF-stimulated HMVEC cells after 72 hrs by CellTiter assay. In kind it is functional, cell-based. Conditions: Homo sapiens.
In series [2] the test system is HUVEC. Put plainly: Antiangiogenic activity in FGF2-stimulated HUVEC cells after 72 hrs by CellTiter assay. The conditions noted are these: Homo sapiens. Format: functional, cell-based.
Series [3] relates to HMVEC. Put plainly: Antiangiogenic activity in FGF1-stimulated HMVEC cells after 72 hrs by CellTiter assay. The conditions noted are these: Homo sapiens. In kind it is functional, cell-based.
Series [4] deals with Vascular endothelial growth factor A (Homo sapiens) (UniProt P15692). Put plainly: Binding affinity to VEGF by surface plasmon resonance assay.
For series [5], the system named is Plasma. Nature of the series: Anticoagulant activity in pooled human plasma assessed as prolongation of the recalcification time at 0.1 mg/ml by Heptest assay. Format: ADME, cell-free. The gist of the method:
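Heptest clotting time in pooled normal human plasma; normal range 13–20 s. Values are the mean of two determinations.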

In series [6] the test system is HUVEC. Nature of the series: Antiangiogenic activity in VEGF-stimulated HUVEC cells after 72 hrs by CellTiter assay. In kind it is functional, cell-based. Conditions: Homo sapiens.
Series [7] deals with HUVEC. Nature of the series: Antiangiogenic activity in FGF1-stimulated HUVEC cells after 72 hrs by CellTiter assay. The conditions noted are these: Homo sapiens. In kind it is functional, cell-based.
The target of series [8] is Fibroblast growth factor 1 (Homo sapiens, UniProt P05230). Nature of the series: Binding affinity to FGF-1 by surface plasmon resonance assay. The gist of the method:
(§1)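 Solution-affinity SPR on heparin-coated CM4 chips. FGF-1 measured in HBS-EP (10 mM HEPES pH 7.4, 150 mM NaCl, 3.0 mM EDTA, 0.005% polysorbate 20); FGF-2 measured in HBS-EP with 300 mM NaCl. Kd is the average of at least duplicate measurements ± SD.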

For series [9], the system named is Plasma. Nature of the series: Anticoagulant activity in pooled human plasma assessed as activated partial thromboplastin time at 0.1 mg/ml. In kind it is ADME, cell-free. Put shortly: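 APTT of pooled normal human plasma measured with compound at 0–100 μg/mL in PBS on a ball coagulameter, using unfractionated heparin as the reference. Normal range 26–36 s; coefficient of variation 2% at 36 s and 5–7% at 90 s or above. Values are the mean of two determinations.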

Series [10] addresses Fibroblast growth factor 2 (Homo sapiens, UniProt P09038). Put plainly: Binding affinity to FGF-2 by surface plasmon resonance assay. Put shortly:
as §1
In general terms: In SPR one partner is held on a chip, and binding of the other changes the refractive index at the surface.

The test system of series [11] is HMVEC. Put plainly: Antiangiogenic activity in FGF2-stimulated HMVEC cells after 72 hrs by CellTiter assay. In kind it is functional, cell-based. The conditions noted are these: Homo sapiens.
A further series concerns the target T1, Heparanase (Homo sapiens, UniProt Q9Y251).
T1 sequence (Q9Y251 whole entry): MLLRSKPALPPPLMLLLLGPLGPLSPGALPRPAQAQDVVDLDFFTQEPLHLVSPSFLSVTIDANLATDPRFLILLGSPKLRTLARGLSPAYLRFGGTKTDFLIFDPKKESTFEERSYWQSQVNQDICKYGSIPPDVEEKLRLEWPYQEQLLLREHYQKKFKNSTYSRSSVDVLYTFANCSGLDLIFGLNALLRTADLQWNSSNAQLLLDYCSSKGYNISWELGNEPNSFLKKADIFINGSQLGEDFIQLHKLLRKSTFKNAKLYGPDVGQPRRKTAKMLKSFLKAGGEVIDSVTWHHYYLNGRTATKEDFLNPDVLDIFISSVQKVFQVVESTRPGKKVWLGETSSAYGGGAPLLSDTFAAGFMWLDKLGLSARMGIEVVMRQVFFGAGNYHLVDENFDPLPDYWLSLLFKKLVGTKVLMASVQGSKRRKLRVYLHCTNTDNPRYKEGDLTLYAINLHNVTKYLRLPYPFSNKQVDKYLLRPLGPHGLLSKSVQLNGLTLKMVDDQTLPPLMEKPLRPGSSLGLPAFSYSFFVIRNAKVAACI
Nature of the series: Inhibition of human recombinant heparanase after 2 to 24 hrs by WST1 dye based fondaparinux assay.

pIC50, pKd, pKi: −log10 of the molar value. Calls of active or inactive are those of the source. No cut-off for these calls is given here.

Chain of Fibroblast growth factor 1 (P05230 whole entry): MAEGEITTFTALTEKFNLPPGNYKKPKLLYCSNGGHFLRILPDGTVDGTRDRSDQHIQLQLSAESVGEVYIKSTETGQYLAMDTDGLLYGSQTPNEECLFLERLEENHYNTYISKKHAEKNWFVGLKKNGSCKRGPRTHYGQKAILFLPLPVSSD
Chain of Fibroblast growth factor 2 (P09038 143-288 limits assumed): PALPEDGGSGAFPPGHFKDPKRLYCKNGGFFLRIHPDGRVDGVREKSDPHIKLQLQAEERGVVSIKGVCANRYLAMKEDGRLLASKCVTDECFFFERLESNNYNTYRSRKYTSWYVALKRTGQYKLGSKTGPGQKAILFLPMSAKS

Turning to `CC(C)CCC[C@@H](C)[C@H]1CC[C@H]2[C@@H]3CC[C@H]4C[C@@H](O[C@H]5O[C@H](COS(=O)(=O)[O-])[C@@H](OS(=O)(=O)[O-])[C@H](OS(=O)(=O)[O-])[C@@H]5O[C@H]5O[C@H](COS(=O)(=O)[O-])[C@@H](OS(=O)(=O)[O-])[C@H](O[C@H]6O[C@H](COS(=O)(=O)[O-])[C@@H](OS(=O)(=O)[O-])[C@H](OS(=O)(=O)[O-])[C@@H]6OS(=O)(=O)[O-])[C@@H]5OS(=O)(=O)[O-])CC[C@]4(C)[C@H]3CC[C@]12C.[Na+].[Na+].[Na+].[Na+].[Na+].[Na+].[Na+].[Na+].[Na+].[Na+]`, the result in the series on HMVEC [1], in the series on HMVEC [3] and in the series with HMVEC [11] was Active. Moreover, the pIC50 (as a rule, −log10 of the IC50, conventionally taken in molar units) was 5.64 with HUVEC [2], 6.00 in the series on HUVEC [6] and 5.36 in the series with HUVEC [7]. For the same compound, the pKd (as a rule, the negative decadic logarithm of the Kd, by convention in mol/L) was 6.50 in series [4], 7.73 in [8] and 6.20 in series [10]. Moreover, the Time in the series with Plasma [5] came to 27.3 s. The APTT with Plasma [9] amounted to 50.7 s. For the same compound, on Heparanase, the pKi – broadly, −log10 of the Ki, conventionally taken in molar units – was 8.19.

Take `CC(=O)O[C@H]1C[C@H]2[C@@H](CC[C@H]3C[C@@H](OS(=O)(=O)[O-])CC[C@@]32C)[C@@H]2CC[C@H]([C@H](C)CCC(=O)N[C@@H]3O[C@H](COS(=O)(=O)[O-])[C@@H](O[C@H]4O[C@H](COS(=O)(=O)[O-])[C@@H](O[C@H]5O[C@H](COS(=O)(=O)[O-])[C@@H](O[C@H]6O[C@H](COS(=O)(=O)[O-])[C@@H](OS(=O)(=O)[O-])[C@H](OS(=O)(=O)[O-])[C@H]6OS(=O)(=O)[O-])[C@H](OS(=O)(=O)[O-])[C@H]5OS(=O)(=O)[O-])[C@H](OS(=O)(=O)[O-])[C@H]4OS(=O)(=O)[O-])[C@H](OS(=O)(=O)[O-])[C@H]3OS(=O)(=O)[O-])[C@@]12C.[Na+].[Na+].[Na+].[Na+].[Na+].[Na+].[Na+].[Na+].[Na+].[Na+].[Na+].[Na+].[Na+].[Na+]`: the result in the series with HMVEC [1], in the series with HMVEC [3] and in the series on HMVEC [11] was Active. For the same compound, the pIC50 with HUVEC [2], in the series on HUVEC [6] and in the series with HUVEC [7] was below 4.30 in each case. The results for the pKd in [4], in series [8] and in series [10] were 8.10, 8.90 and 7.30, respectively. For the same compound, the Time in the series on Plasma [5] was 26.8 s. The APTT in the series on Plasma [9] came to 41 s. Also, on Heparanase, the pKi is 7.70.

`CC(C)CCC[C@@H](C)[C@H]1CC[C@H]2[C@@H]3CC[C@H]4C[C@@H](O[C@H]5O[C@H](COS(=O)(=O)[O-])[C@@H](OS(=O)(=O)[O-])[C@H](OS(=O)(=O)[O-])[C@@H]5O[C@H]5O[C@H](COS(=O)(=O)[O-])[C@@H](OS(=O)(=O)[O-])[C@H](OS(=O)(=O)[O-])[C@@H]5OS(=O)(=O)[O-])CC[C@]4(C)[C@H]3CC[C@]12C.[Na+].[Na+].[Na+].[Na+].[Na+].[Na+].[Na+]`: the result in the series with HMVEC [1], in the series with HMVEC [3] and in the series on HMVEC [11] was Active. In addition, the pIC50 in the series with HUVEC [2] was 5.65; in the series on HUVEC [6], 5.74; in the series on HUVEC [7], below 5.00. In addition, in [4], the pKd was 5.89. In addition, the Time with Plasma [5] amounted to 25.5 s. The APTT in the series on Plasma [9] came to 40.6 s.

Turning to `CC(C)CCC[C@@H](C)[C@H]1CC[C@H]2[C@@H]3CC[C@H]4C[C@@H](OCc5cn([C@@H]6O[C@H](COS(=O)(=O)[O-])[C@@H](O[C@H]7O[C@H](COS(=O)(=O)[O-])[C@@H](OS(=O)(=O)[O-])[C@H](OS(=O)(=O)[O-])[C@H]7OS(=O)(=O)[O-])[C@H](OS(=O)(=O)[O-])[C@H]6OS(=O)(=O)[O-])nn5)CC[C@]4(C)[C@H]3CC[C@]12C.[Na+].[Na+].[Na+].[Na+].[Na+].[Na+].[Na+]`, the result in the series with HMVEC [1], in the series on HMVEC [3] and in the series with HMVEC [11] was Active. Besides, the results for the negative logarithm of the IC50 (pIC50) with HUVEC [2], in the series on HUVEC [6] and in the series on HUVEC [7] were 5.38, 5.95 and 5.39, respectively. Further, in series [4], the pKd was 5.71. In addition, the Time in the series on Plasma [5] is reported as 26.7 s. Also, the APTT with Plasma [9] is 40.3 s.

On to `CCCCCCCCCCCCCCCCCC(=O)NCCCO[C@@H]1O[C@H](COS(=O)(=O)[O-])[C@@H](O[C@H]2O[C@H](COS(=O)(=O)[O-])[C@@H](O[C@H]3O[C@H](COS(=O)(=O)[O-])[C@@H](OS(=O)(=O)[O-])[C@H](OS(=O)(=O)[O-])[C@H]3OS(=O)(=O)[O-])[C@H](OS(=O)(=O)[O-])[C@H]2OS(=O)(=O)[O-])[C@H](OS(=O)(=O)[O-])[C@H]1OS(=O)(=O)[O-].[Na+].[Na+].[Na+].[Na+].[Na+].[Na+].[Na+].[Na+].[Na+].[Na+]`, for which the result in the series on HMVEC [1], in the series on HMVEC [3] and in the series with HMVEC [11] was Active. In series [4], this compound had a negative logarithm of the Kd (pKd) of 6.42. Besides, in the series on Plasma [5], the Time came to 24.9 s. In the series with Plasma [9], the APTT turned out to be 51.1 s.

Consider `CC(C)CCC[C@@H](C)[C@H]1CC[C@H]2[C@@H]3CC[C@H]4C[C@@H](O[C@@H]5O[C@H](COS(=O)(=O)[O-])[C@@H](O[C@H]6O[C@H](COS(=O)(=O)[O-])[C@@H](OS(=O)(=O)[O-])[C@H](OS(=O)(=O)[O-])[C@H]6OS(=O)(=O)[O-])[C@H](OS(=O)(=O)[O-])[C@H]5OS(=O)(=O)[O-])CC[C@]4(C)[C@H]3CC[C@]12C.[Na+].[Na+].[Na+].[Na+].[Na+].[Na+].[Na+]`, for which the outcome in the series with HMVEC [1], with HMVEC [3] and in the series on HMVEC [11] was Active. Moreover, the pIC50 was below 5.00 in the series with HUVEC [2], 5.28 with HUVEC [6] and 5.40 with HUVEC [7]. The pKd is 5.92 in [4], 6.25 in series [8] and 5.66 in series [10]. For the same compound, in the series with Plasma [5], the Time was determined as 23.9 s. Also, the APTT in the series with Plasma [9] was 38.6 s.

Take `CC(C)CCC[C@@H](C)[C@H]1CC[C@H]2[C@@H]3CC[C@H]4C[C@@H](O[C@@H]5O[C@H](COS(=O)(=O)[O-])[C@@H](O[C@@H]6O[C@H](COS(=O)(=O)[O-])[C@@H](OS(=O)(=O)[O-])[C@H](OS(=O)(=O)[O-])[C@H]6OS(=O)(=O)[O-])[C@H](OS(=O)(=O)[O-])[C@H]5OS(=O)(=O)[O-])CC[C@]4(C)[C@H]3CC[C@]12C.[Na+].[Na+].[Na+].[Na+].[Na+].[Na+].[Na+]`: the outcome in the series with HMVEC [1], with HMVEC [3] and in the series with HMVEC [11] was Active. Besides, the pIC50 in the series on HUVEC [2] was 5.25; in the series on HUVEC [6], 5.25; with HUVEC [7], 5.22. The negative-log Kd (pKd) in series [4] was 5.87; in [8] it was 6.06; in series [10], 5.70. For the same compound, in the series on Plasma [5], the Time is given as 25.3 s. The APTT with Plasma [9] was found to be 38.8 s.

Consider `CC(C)CCC[C@@H](C)[C@H]1CC[C@H]2[C@@H]3CC[C@H]4C[C@@H](O[C@H]5O[C@H](COS(=O)(=O)[O-])[C@@H](OS(=O)(=O)[O-])[C@H](OS(=O)(=O)[O-])[C@@H]5OS(=O)(=O)[O-])CC[C@]4(C)[C@H]3CC[C@]12C.[Na+].[Na+].[Na+].[Na+]`, for which the result with HMVEC [1], with HMVEC [3] and in the series with HMVEC [11] was Active. For the same compound, the values for the pIC50 with HUVEC [2], in the series with HUVEC [6] and in the series on HUVEC [7] were 5.54, 5.65 and 5.66, respectively. Besides, the pKd was 5.52 in [4] and below 5.52 in [10]. In addition, in the series on Plasma [5], the Time is on record as 23.9 s. Also, in the series with Plasma [9], the APTT is given as 36.1 s.

For the origin of these results see ChEMBL document CHEMBL2057149 (J Med Chem, 2012).
